What was measured:
[1] = species on record: Homo sapiens; test: Stabilization of 5'Dabcyl/3'FAM labeled human telomeric sequence G-quadruplex DNA assessed as increase in melting temperature at 2.5 uM pretreated for 5 mins at 30 degreeC followed by 5 mins incubation at 95 degreeC by fluorescence assay
Summary of the method: (§1)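 FRET melting in LiP buffer (10 mM LiOH, 50 mM KCl, pH 7.0 with H3PO4), ex 488 nm, em 520 nm. Samples were held 5 min at 30 °C, heated at 1 °C/min to 95 °C, held 5 min, then re-annealed. Tm came from first derivatives; ΔTm = shift with ligand at 2.5; at least three runs.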

[2] = Stabilization of 5'Dabcyl/3'FAM labeled duplex DNA (unknown origin) assessed as increase in melting temperature at 2.5 uM pretreated for 5 mins at 30 degreeC followed by 5 mins incubation at 95 degreeC by fluorescence assay; summary of the method: as §1
[3] = tested on: CCRF-CEM; test: Growth inhibition of human CCRF-CEM cells incubated for 48 hrs by sulforhodamine B assay; format: functional
[4] = tested on: K562; test: Growth inhibition of human K562 cells incubated for 48 hrs by sulforhodamine B assay; format: functional; settings: K562, 48 h
[5] = tested on: RPMI-8226; test: Growth inhibition of human RPMI8226 cells incubated for 48 hrs by sulforhodamine B assay; format: functional; settings: RPMI-8226, 48 h
[6] = tested on: SR; test: Growth inhibition of human SR cells incubated for 48 hrs by sulforhodamine B assay; format: functional
[7] = tested on: A549; test: Growth inhibition of human A549/ATCC cells incubated for 48 hrs by sulforhodamine B assay; format: functional; settings: A549, 48 h
[8] = tested on: EKVX; test: Growth inhibition of human EKVX cells incubated for 48 hrs by sulforhodamine B assay; format: functional
[9] = tested on: HOP-62; test: Growth inhibition of human HOP62 cells incubated for 48 hrs by sulforhodamine B assay; format: functional; settings: HOP-62, 48 h
[10] = tested on: NCI-H23; test: Growth inhibition of human NCI-H23 cells incubated for 48 hrs by sulforhodamine B assay; format: functional; settings: NCI-H23, 48 h
[11] = tested on: NCI-H322M; test: Growth inhibition of human NCI-H322M cells incubated for 48 hrs by sulforhodamine B assay; format: functional
[12] = tested on: NCI-H460; test: Growth inhibition of human NCI-H460 cells incubated for 48 hrs by sulforhodamine B assay; format: functional; settings: NCI-H460, 48 h
[13] = tested on: NCI-H522; test: Growth inhibition of human NCI-H522 cells incubated for 48 hrs by sulforhodamine B assay; format: functional; settings: NCI-H522, 48 h
[14] = tested on: COLO 205; test: Growth inhibition of human COLO205 cells incubated for 48 hrs by sulforhodamine B assay; format: functional; settings: COLO 205, 48 h
[15] = tested on: HCC 2998; test: Growth inhibition of human HCC2998 cells incubated for 48 hrs by sulforhodamine B assay; format: functional; settings: HCC 2998, 48 h
[16] = tested on: HCT-116; test: Growth inhibition of human HCT116 cells incubated for 48 hrs by sulforhodamine B assay; format: functional; settings: HCT-116, 48 h
[17] = tested on: HCT-15; test: Growth inhibition of human HCT15 cells incubated for 48 hrs by sulforhodamine B assay; format: functional; settings: HCT-15, 48 h
[18] = tested on: KM12; test: Growth inhibition of human KM12 cells incubated for 48 hrs by sulforhodamine B assay; format: functional; settings: KM12, 48 h
[19] = tested on: SW-620; test: Growth inhibition of human SW620 cells incubated for 48 hrs by sulforhodamine B assay; format: functional; settings: SW-620, 48 h
[20] = tested on: SF-268; test: Growth inhibition of human SF268 cells incubated for 48 hrs by sulforhodamine B assay; format: functional; settings: SF-268, 48 h
[21] = tested on: SF-295; test: Growth inhibition of human SF295 cells incubated for 48 hrs by sulforhodamine B assay; format: functional; settings: SF-295, 48 h
[22] = tested on: SF-539; test: Growth inhibition of human SF539 cells incubated for 48 hrs by sulforhodamine B assay; format: functional; settings: SF-539, 48 h
[23] = tested on: SNB-19; test: Growth inhibition of human SNB19 cells incubated for 48 hrs by sulforhodamine B assay; format: functional; settings: SNB-19, 48 h
[24] = tested on: SNB-75; test: Growth inhibition of human SNB75 cells incubated for 48 hrs by sulforhodamine B assay; format: functional; settings: SNB-75, 48 h
[25] = tested on: LOX IMVI; test: Growth inhibition of human LOXIMVI cells incubated for 48 hrs by sulforhodamine B assay; format: functional
[26] = tested on: M14; test: Growth inhibition of human M14 cells incubated for 48 hrs by sulforhodamine B assay; format: functional; settings: M14, 48 h
[27] = tested on: MDA-MB-435; test: Growth inhibition of human MDA-MB-435 cells incubated for 48 hrs by sulforhodamine B assay; format: functional; settings: MDA-MB-435, 48 h
[28] = tested on: SK-MEL-2; test: Growth inhibition of human SK-MEL-2 cells incubated for 48 hrs by sulforhodamine B assay; format: functional; settings: SK-MEL-2, 48 h
[29] = tested on: OVCAR-3; test: Growth inhibition of human OVCAR3 cells incubated for 48 hrs by sulforhodamine B assay; format: functional; settings: OVCAR-3, 48 h
[30] = tested on: OVCAR-5; test: Growth inhibition of human OVCAR5 cells incubated for 48 hrs by sulforhodamine B assay; format: functional; settings: OVCAR-5, 48 h
[31] = tested on: NCI/ADR-RES; test: Growth inhibition of human NCI-ADR-RES cells incubated for 48 hrs by sulforhodamine B assay; format: functional
[32] = tested on: SK-OV-3; test: Growth inhibition of human SKOV3 cells incubated for 48 hrs by sulforhodamine B assay; format: functional; settings: SK-OV-3, 48 h
[33] = tested on: 786-0; test: Growth inhibition of human 786-0 cells incubated for 48 hrs by sulforhodamine B assay; format: functional; settings: 786-0, 48 h
[34] = tested on: A498; test: Growth inhibition of human A498 cells incubated for 48 hrs by sulforhodamine B assay; format: functional; settings: A498, 48 h
[35] = tested on: ACHN; test: Growth inhibition of human ACHN cells incubated for 48 hrs by sulforhodamine B assay; format: functional
[36] = tested on: CAKI-1; test: Growth inhibition of human Caki1 cells incubated for 48 hrs by sulforhodamine B assay; format: functional; settings: CAKI-1, 48 h
[37] = tested on: RXF 393; test: Growth inhibition of human RXF393 cells incubated for 48 hrs by sulforhodamine B assay; format: functional; settings: RXF 393, 48 h
[38] = tested on: SN12C; test: Growth inhibition of human SN12C cells incubated for 48 hrs by sulforhodamine B assay; format: functional
[39] = tested on: TK-10; test: Growth inhibition of human TK10 cells incubated for 48 hrs by sulforhodamine B assay; format: functional; settings: TK-10, 48 h
[40] = tested on: UO-31; test: Growth inhibition of human UO31 cells incubated for 48 hrs by sulforhodamine B assay; format: functional; settings: UO-31, 48 h
[41] = tested on: DU-145; test: Growth inhibition of human DU145 cells incubated for 48 hrs by sulforhodamine B assay; format: functional; settings: DU-145, 48 h
[42] = tested on: MDA-MB-231; test: Growth inhibition of human MDA-MB-231 cells incubated for 48 hrs by sulforhodamine B assay; format: functional; settings: MDA-MB-231, 48 h
[43] = tested on: BT-549; test: Growth inhibition of human BT549 cells incubated for 48 hrs by sulforhodamine B assay; format: functional; settings: BT-549, 48 h
[44] = tested on: T47D; test: Growth inhibition of human T47D cells incubated for 48 hrs by sulforhodamine B assay; format: functional
[45] = tested on: MDA-MB-468; test: Growth inhibition of human MDA-MB-468 cells incubated for 48 hrs by sulforhodamine B assay; format: functional; settings: MDA-MB-468, 48 h

## COc1ccccc1CNCCCN1C(=O)c2ccc3c4c(ccc(c24)C1=O)C(=O)N(CCCNCCCN)C3=O
[1]
  ΔTm: 13.3 °C
[2]
  ΔTm: 7 °C
[3]
  GI50: 0.193 µM
[4]
  GI50: 0.264 µM
[5]
  GI50: 0.612 µM
[6]
  GI50: 0.028 µM
[7]
  GI50: 0.148 µM
[8]
  GI50: 1.02 µM
[9]
  GI50: 0.466 µM
[10]
  GI50: 0.318 µM
[11]
  GI50: 1.07 µM
[12]
  GI50: 0.154 µM
[13]
  GI50: 0.572 µM
[14]
  GI50: 0.457 µM
[15]
  GI50: 0.352 µM
[16]
  GI50: 0.135 µM
[17]
  GI50: 0.887 µM
[18]
  GI50: 0.705 µM
[19]
  GI50: 0.109 µM
[20]
  GI50: 0.41 µM
[21]
  GI50: 0.456 µM
[22]
  GI50: 0.968 µM
[23]
  GI50: 0.702 µM
[24]
  GI50: 1.29 µM
[25]
  GI50: 0.302 µM
[26]
  GI50: 0.992 µM
[27]
  GI50: 0.57 µM
[28]
  GI50: 0.907 µM
[29]
  GI50: 0.332 µM
[30]
  GI50: 1.41 µM
[31]
  GI50: 1.17 µM
[32]
  GI50: 1.04 µM
[33]
  GI50: 0.715 µM
[34]
  GI50: 0.398 µM
[35]
  GI50: 0.529 µM
[36]
  GI50: 0.828 µM
[37]
  GI50: 0.246 µM
[38]
  GI50: 0.538 µM
[39]
  GI50: 1.61 µM
[40]
  GI50: 0.745 µM
[41]
  GI50: 0.638 µM
[42]
  GI50: 1.42 µM
[43]
  GI50: 1.44 µM
[44]
  GI50: 0.793 µM
[45]
  GI50: 0.246 µM

## COc1ccccc1CNCCCN1C(=O)c2ccc3c4c(ccc(c24)C1=O)C(=O)N(CCCCNCCCN)C3=O
[1]
  ΔTm: 22.2 °C
[2]
  ΔTm: 9.1 °C
[3]
  GI50: 0.7 µM
[4]
  GI50: 1.9 µM
[5]
  GI50: 1.95 µM
[6]
  GI50: 0.038 µM
[7]
  GI50: 1.58 µM
[8]
  GI50: 2.06 µM
[9]
  GI50: 2.98 µM
[10]
  GI50: 0.747 µM
[11]
  GI50: 2.15 µM
[12]
  GI50: 0.767 µM
[13]
  GI50: 1.47 µM
[14]
  GI50: 0.69 µM
[15]
  GI50: 0.81 µM
[16]
  GI50: 0.742 µM
[17]
  GI50: 4.46 µM
[18]
  GI50: 2.55 µM
[19]
  GI50: 0.641 µM
[20]
  GI50: 1.66 µM
[21]
  GI50: 3.66 µM
[22]
  GI50: 1.69 µM
[23]
  GI50: 1.32 µM
[24]
  GI50: 16.7 µM
[25]
  GI50: 1.03 µM
[26]
  GI50: 1.9 µM
[27]
  GI50: 0.96 µM
[28]
  GI50: 1.09 µM
[29]
  GI50: 0.338 µM
[30]
  GI50: 3.05 µM
[31]
  GI50: 5.99 µM
[32]
  GI50: 4.03 µM
[33]
  GI50: 2.27 µM
[34]
  GI50: 4.4 µM
[35]
  GI50: 3.73 µM
[36]
  GI50: 13.2 µM
[37]
  GI50: 0.886 µM
[38]
  GI50: 0.947 µM
[39]
  GI50: 2.62 µM
[40]
  GI50: 3.52 µM
[41]
  GI50: 1.59 µM
[42]
  GI50: 2.68 µM
[43]
  GI50: 2.23 µM
[44]
  GI50: 1.3 µM
[45]
  GI50: 0.284 µM
